Experimental data gathered from unrelated publications.
Lines come from different studies, so protocols differ.
Target: Calcium/calmodulin-dependent protein kinase kinase 2 (CAMKK2, Homo sapiens, UniProt Q96RR4)

SMILES	observed	method	tested at	remaining binding
Nc1ncc2c(n1)-c1c([nH]c3ccc(C#CC4CC4)cc13)CCCC2	binding	competition with immobilised ligand	1 µM	94%
CNC(=O)c1ccc(Nc2ncc(C(F)(F)F)c(NCc3nccnc3N(C)S(C)(=O)=O)n2)cc1	cell-free assay	competition with immobilised ligand	0.1 µM	68%
CN(c1nccc(-c2cnn3ncccc23)n1)C1CC1	binding		1 µM	100%
COc1cccc(CNC(=O)c2nc3scc(COCc4ccc(C(=O)O)cc4)c3c(=O)[nH]2)c1	cell-free assay	competition with immobilised ligand	1 µM	100%
Cc1cnn2ncc(-c3ccnc(N(C)C)n3)c2c1	binding		1 µM	63%
N#Cc1ccc(Nc2ccc3[nH]c(=O)[nH]c3c2)c(Cl)c1	cell-free assay	competition with immobilised ligand	1 µM	91%
c1cnn2ncc(-c3ccnc(N4CCC45COC5)n3)c2c1	binding		1 µM	80%
CCN1CCN(Cc2ccc(C(=O)Nc3ccc(C)c(Oc4ccc5c(c4)CC(=O)N5)c3)cc2C(F)(F)F)CC1	binding	competition with immobilised ligand	1 µM	96%
CCC(=N\O)/C(C)=C/c1ccc(F)cc1	cell-free assay	competition with immobilised ligand	1 µM	98%
O=C(c1ccc(Nc2ncc(Cl)c(-c3ccc(Cl)s3)n2)cc1)N1CCC(N2CCCC2)CC1	binding	competition with immobilised ligand	1 µM	65%
C=CC(=O)N1CCC(C(=O)NCC(=O)N2CCN(c3nc(-c4cnc(N)nc4C(F)F)nc(N4CCOCC4)n3)CC2)CC1	binding	competition with immobilised ligand	1 µM	95%
CC1=C(C#N)C(c2ccc3c(c2)c(NC(=O)c2ccccc2C)nn3C)C(C#N)=C(C)N1	cell-free assay	competition with immobilised ligand	1 µM	100%
CN(C)c1nccc(-c2cnn3ncccc23)n1	binding		1 µM	82%
COc1ncc2cc3ccccc3nc2c1C#N	cell-free assay	competition with immobilised ligand	5 µM	96%
Cc1cc(NC(=O)c2cccc(S(F)(F)(F)(F)F)c2)cc(-n2ccn3nc(-c4cccnc4)cc23)c1	cell-free assay	competition with immobilised ligand	1 µM	99.6%
O=C(Nc1c[nH]nc1C(=O)NC1CCNCC1)c1cc(F)cc(F)c1	binding	competition with immobilised ligand	1 µM	91%
C[C@@H]1CCN(c2nccc(-c3cnn4ncccc34)n2)C1	binding		1 µM	72%
O=C(NCCCN1CCOCC1)c1ccc(Nc2nccc(-c3cc4ccccc4s3)n2)cc1	binding	competition with immobilised ligand	1 µM	81%
N[C@H]1CCN(c2nccc(-c3cnn4ncccc34)n2)C1	binding		1 µM	100%
COc1cnc(Nc2cccc(S(N)(=O)=O)c2)nc1N1CCN(c2ccccc2)CC1	binding	competition with immobilised ligand	1 µM	92%
